High-throughput results: PubChem, The Scripps Research Institute Molecular Screening Center
CHO parental Ca: signal in parental CHO cells, OX1R antagonist counter-screen; actives 0.63% (n = 330,000); AID 463079; inhibition, % at 5.6 µM; parental CHO-K1, ATP-induced calcium, Fluo-8 fluorescence;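 active means inhibition above that plate's mean sample inhibition plus 3 SD, cut at about 26% in these data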;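 further: 0% = ATP-challenged DMSO wells and 100% = DMSO wells without ATP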
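test system = CHO parental line | reagent = ATP stimulus | measured by = intracellular calcium via Fluo-8 no-wash fluorescent dye | control set = ATP and no-ATP DMSO wells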
TAAR1 antagonist: human TAAR1 antagonism; Q96RJ0; CHO RD-HGA16 TAAR1, Fluo-8 calcium fluorescence, antagonist; inhibition, % at 3 µM; actives 1.5% (n = 360,000);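 active means inhibition above a per-plate cutoff, the mean inhibition of test compounds on that plate plus 3 SD, cut at about 49% in these data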;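 further: 0% = DMSO plus EC80 beta-PEA response and 100% = DMSO alone without agonist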
Target sequence (Q96RJ0 whole entry, looked up): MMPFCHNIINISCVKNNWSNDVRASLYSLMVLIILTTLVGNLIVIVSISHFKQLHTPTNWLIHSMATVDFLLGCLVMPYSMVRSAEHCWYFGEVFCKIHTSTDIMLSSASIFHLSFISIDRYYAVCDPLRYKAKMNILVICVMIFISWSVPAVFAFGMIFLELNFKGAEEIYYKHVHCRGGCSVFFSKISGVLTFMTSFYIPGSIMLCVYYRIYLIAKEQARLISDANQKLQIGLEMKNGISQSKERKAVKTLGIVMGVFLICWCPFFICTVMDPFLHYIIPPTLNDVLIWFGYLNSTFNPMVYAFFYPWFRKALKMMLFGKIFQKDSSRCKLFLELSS
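Assay system: CHO-derived RD-HGA16 cells stably expressing human TAAR1 plus Gα16. Timing: 140 s kinetic read after compound, 140 s after agonist. Technique: kinetic Fluo-8 calcium fluorescence measurement. Measure: % inhibition of agonist calcium response.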
OX1R antag-1: OX1R (human) antagonism; OX1R-expressing cells, FRET antagonist read-out; inhibition, % at 6.6 µM; actives 1.8% (n = 330,000); AID 485270; in the data active means inhibition mostly above about 38%, no sharp cut-off; inactive means mostly below about 40%;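 further: 0% = agonist challenge alone and 100% = reference antagonist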
OX1R antag-2: human HCRTR1 antagonism | actives 0.43% (n = 330,000) | CHO/OX1R cells, Fluo-8 calcium fluorescence, orexin A | AID 434989 | inhibition, % at 5 µM | O43613;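 active means inhibition above its plate's threshold, mean inhibition of all tested compounds on the plate plus 3 SD, cut at about 37% in these data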;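 further: 0% = orexin A challenge wells and 100% = SB-334867-A antagonist wells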
GalR3 antag: human GalR3 antagonism; O60755; HEK293 GalR3-CNG cAMP membrane potential fluorescence; galR3 body fused to GalR1 C-terminus; inhibition, % at 3 µM; actives 0.44% (n = 360,000); AID 651719;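 active means inhibition above the screen-wide average plus 3 SD, cut at about 13% in these data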;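 further: forskolin and galanin both at EC90 stimulate the cells; cAMP rise reported by CNG channel membrane potential dye signal; 0% = forskolin plus galanin with DMSO and 100% = forskolin alone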
TAAR1 agonist: human TAAR1 agonism; Q96RJ0; CHO RD-HGA16 TAAR1, Fluo-8 calcium fluorescence; vehicle wells 0%, saturating PEA agonist 100%; activation, % at 3 µM; actives 0.99% (n = 360,000);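 active means activation above the mean activation of all test compounds in the run plus 3 SD, cut at about 38% in these data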
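Assay system – CHO-derived RD-HGA16 cells with stable Gα16 and human TAAR1 · Compound dosing – one-point dosing at 3 µM (nominal) · Incubation – 17-24 h seeding, 75 min 37 °C dye, 30 min RT · Measured by – kinetic Fluo-8 calcium fluorescence · Control set – DMSO vehicle as 0%, PEA at EC100 as 100% · Repeats – single well for each compound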
* marks the source's active call; other numbers are inactive results; x = not tested or not shown. Rows were chosen to be rich in hits. Some 4.2% of all compounds tested hit in one or more screens of this group.

SMILES	CHO parental Ca	TAAR1 antagonist	OX1R antag-1	OX1R antag-2	GalR3 antag	TAAR1 agonist
O=C(NC(=S)NCCC1=CCCCC1)c1ccccc1Br	-12	13	65*	-10	-4	14
CC1(C)OC(=O)C(=CNC(CCC(N)=O)C(=O)O)C(=O)O1 (stereo unspecified)	4	-2	7	-14	-8	5
O=C1c2cc(S(=O)(=O)NCCCO)ccc2-c2ccc(S(=O)(=O)NCCCO)cc21	4	6	54*	1	-2	10
O=C(CN1CCCCCC1)N/N=C/c1ccc2ccccc2c1	x	-16	x	x	-10	3
CCOc1ccc(C(C(=O)NCC2CCCO2)N(Cc2cccs2)C(=O)c2snc(C(N)=O)c2N)cc1 (stereo unspecified)	-5	54*	20	-9	-6	24
COc1ccc(CNc2ncnc3sccc23)cc1	45*	4	20	10	-10	-1
O=S(c1ccc2ccccc2c1)c1cnns1 (stereo unspecified)	-9	-7	17	-4	-1	55*
Cc1ccc(-c2cc(C(=O)O)c3cc(Br)ccc3n2)s1	x	-7	x	x	-10	1
Cc1ccc(-n2nnnc2CNC(=O)c2ccc([N+](=O)[O-])o2)cc1C	2	7	29	8	-2	0
CN(C)CCCN1C(=O)c2cccc3c([N+](=O)[O-])ccc(c23)C1=O	18	-3	68*	21	-3	2
COCCNC(=O)C1CC(c2ccc([N+](=O)[O-])cc2)=NO1 (stereo unspecified)	-4	7	69*	-1	-4	12
Cc1cc(Br)ccc1NC(=O)CN(C)C(=O)C1CCN(c2ncnc3sc(C)c(C)c23)CC1	x	57*	x	x	-5	12
Cc1ccccc1-c1cc2nc(C)c(C)c(=O)n2[nH]1	x	-17	x	x	-1	2
CCc1ccccc1NC(=O)CN(C)Cc1c(O)ccc2ccccc12	0	-10	7	-9	-7	9
O=C(/C=C/c1ccc(N2CCC(c3ccccc3)=N2)cc1)c1ccccc1	73*	30	8	79*	-9	30
COc1ccc(S(=O)(=O)NN(C)c2nc(C(F)(F)F)nc3ccccc23)cc1	-10	-6	72*	-5	-5	14
CCn1c(C)nc2cc(-c3nnc(-c4c(-c5ccccc5)noc4C)o3)ccc21	37*	10	45*	13	-2	16
O=S(=O)(c1ccccc1)N(CC1CO1)c1cccc2ccccc12 (stereo unspecified)	-16	3	67*	12	-1	-2
CCCCC(=O)NC(=S)Nc1cccc(NC(=O)CC)c1	-16	-3	-3	-35	-6	2
Cn1c(CO)cnc1SCc1ccc(F)cc1	-10	9	11	4	-4	2
CCC(CO)Nc1ncc([N+](=O)[O-])cc1C#N (stereo unspecified)	-3	-7	27	1	1	3
O=C(CCCC(=O)c1ccccc1)NCCc1ccccc1F	-22	73*	11	-19	-2	40*
CCOC(=O)c1nn(-c2ccc(F)cc2)c(=O)c(C#N)c1C	-10	-8	54*	-11	-5	3
CSc1ccccc1NC(=O)C(=O)c1c[nH]c2ccccc12	-6	18	48*	-11	-2	-2
COc1ccccc1N(C(=O)Cn1nnc(-c2ccc(C)o2)n1)C(C(=O)NC1CCCC1)c1ccncc1 (stereo unspecified)	-19	-17	12	6	4	0
CCN(CC)C(=O)CSc1nc2cc3c(cc2c(=O)n1Cc1ccco1)OCO3	2	-7	8	-23	2	-1
CCCCn1c(/N=C/c2ccccc2NS(=O)(=O)c2ccc(C)cc2)nc2ccccc21	5	0	3	1	-5	-2
CN(Cc1cccs1)C(=O)Cn1cnc2cc([N+](=O)[O-])ccc2c1=O	-2	3	40*	-17	-4	6
Cc1[nH]n(-c2ccccc2)c(=O)c1/C=N/N1C(=O)c2cccc3cccc(c23)C1=O	-5	11	74*	5	-3	25
